# Calls of active or inactive are those of the source. The calls are words filed in the database; no cut-off is given here.
# Experiments:
# HEL [1] = assay: Cell cycle arrest in human HEL cells assessed as accumulation at G2 phase at 0.5 uM after 48 hrs by propidium iodide staining-based flow cytometric analysis (reference value: 5.28%); format: functional
# [2] = biological target: Histone deacetylase 1 (Homo sapiens) (UniProt Q13547); conditions: MV4-11, 12.5 to 200 nM
# HEL [3] = assay: animal or person; format: functional, Homo sapiens; conditions: Mus musculus, po, read-out: TGI
# [4] = Cytotoxicity against human ES2 cells assessed as growth inhibition after 48 hrs by MTT assay; format: functional, cell-based; conditions: ES-2, 48 h
# HeLa = assay: Cytotoxicity against human HeLa cells assessed as growth inhibition after 48 hrs by MTT assay; format: functional, cell-based
# HEL [5] = assay: Antitumor activity against human HEL cells xenografted in BALB/c-nu mouse assessed as decrease in tumor volume at 100 mg/kg/day, po administered for 21 days measured every 3 days during compound dosing relative to control; format: functional
# Outline: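 Male athymic nude mice (6–8 weeks) inoculated s.c. in right flank with HEL cells cultured in RPMI 1640/10% FBS; treatment began when tumors were about 100 mm³ (~10 days), 6 mice per group. Oral gavage daily for 21 days; vehicle control PBS containing DMSO. Caliper measurement every 3 days, V = ab²/2; T/C = mean RTV treated / mean RTV control, RTV = Vt/V0.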
# Mus musculus [6] = assay: Toxicity in BALB/c-nu mouse xenografted with human HEL cells assessed as effect on spleen at 120 mg/kg/day, po administered for 21 days; format: organism-based; set-up: route oral; conditions: in vivo, 504 h
# Outline: (§1)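 Nude mice bearing HEL xenografts dosed orally 120 mg/kg/day for 21 days, 6 per group, controls on PBS/DMSO vehicle. After treatment, mice sacrificed and dissected to examine internal organs.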
# [7] = biological target: T1, Protein deacetylase HDAC6 (Homo sapiens) (UniProt Q9UBN7); conditions: MV4-11, 12.5 nM
# T1 sequence (whole entry): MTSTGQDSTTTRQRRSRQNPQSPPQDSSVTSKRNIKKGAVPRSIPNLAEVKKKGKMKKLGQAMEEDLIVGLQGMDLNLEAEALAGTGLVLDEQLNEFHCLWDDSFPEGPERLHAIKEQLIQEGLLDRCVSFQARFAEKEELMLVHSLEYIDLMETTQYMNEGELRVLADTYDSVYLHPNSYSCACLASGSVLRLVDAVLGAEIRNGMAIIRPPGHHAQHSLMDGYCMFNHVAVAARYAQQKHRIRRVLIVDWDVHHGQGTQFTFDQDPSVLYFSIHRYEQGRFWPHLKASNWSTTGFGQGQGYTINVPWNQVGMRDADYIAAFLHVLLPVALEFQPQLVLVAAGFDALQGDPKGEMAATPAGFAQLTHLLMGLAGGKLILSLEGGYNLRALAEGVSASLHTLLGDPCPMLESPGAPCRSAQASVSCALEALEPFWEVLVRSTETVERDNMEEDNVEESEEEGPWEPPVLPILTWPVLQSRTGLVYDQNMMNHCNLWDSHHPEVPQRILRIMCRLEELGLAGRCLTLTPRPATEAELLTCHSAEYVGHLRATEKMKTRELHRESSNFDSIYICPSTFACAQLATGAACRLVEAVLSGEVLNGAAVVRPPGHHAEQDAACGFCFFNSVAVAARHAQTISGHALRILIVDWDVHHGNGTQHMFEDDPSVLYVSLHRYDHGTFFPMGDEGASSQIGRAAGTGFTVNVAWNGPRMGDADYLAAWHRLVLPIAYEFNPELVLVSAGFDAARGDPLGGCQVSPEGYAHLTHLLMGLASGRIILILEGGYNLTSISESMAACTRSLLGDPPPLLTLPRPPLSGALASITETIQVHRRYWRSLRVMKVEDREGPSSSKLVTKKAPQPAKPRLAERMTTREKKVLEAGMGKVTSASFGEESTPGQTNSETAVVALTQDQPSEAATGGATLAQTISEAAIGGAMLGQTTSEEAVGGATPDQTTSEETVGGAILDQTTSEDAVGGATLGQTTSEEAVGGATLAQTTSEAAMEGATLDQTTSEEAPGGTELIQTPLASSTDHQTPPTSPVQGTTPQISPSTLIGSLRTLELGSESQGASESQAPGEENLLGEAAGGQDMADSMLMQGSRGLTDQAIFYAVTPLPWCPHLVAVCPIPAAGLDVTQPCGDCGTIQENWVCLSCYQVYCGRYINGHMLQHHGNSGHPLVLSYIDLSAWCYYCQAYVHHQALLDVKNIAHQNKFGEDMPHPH
# [8] = Cytotoxicity against human 3AO cells assessed as growth inhibition after 48 hrs by MTT assay; format: functional, cell-based
# [9] = Cytotoxicity against human U937 cells assessed as growth inhibition after 48 hrs by MTT assay; format: functional, cell-based; conditions: U-937, 48 h
# HUVEC = assay: Cytotoxicity against HUVEC assessed as growth inhibition after 48 hrs by MTT assay; format: cell-based; conditions: Homo sapiens
# [10] = Cytotoxicity against human MDA cells assessed as growth inhibition after 48 hrs by MTT assay; format: functional, cell-based
# HEL [11] = assay: Cell cycle arrest in human HEL cells assessed as accumulation at S phase at 0.5 uM after 48 hrs by propidium iodide staining-based flow cytometric analysis (reference value: 46.88%); format: functional
# HEL [12] = assay: Antitumor activity against human HEL cells xenografted in po dosed BALB/c-nu mouse administered for 21 days measured every 3 days during compound dosing; format: functional, organism-based
# Outline: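 Subcutaneous HEL xenograft in right flank of male athymic nude mice, 6 per group, dosing started at ~100 mm³. Oral administration at 100 or 120 mg/kg/day for 21 consecutive days; controls given PBS containing DMSO. Tumors measured by caliper every 3 days (V = ab²/2); tumors weighed after sacrifice; mean ± SD.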
# Mus musculus [13] = assay: Toxicity in BALB/c-nu mouse xenografted with human HEL cells assessed as effect on liver at 120 mg/kg/day, po administered for 21 days; format: organism-based; set-up: route oral; conditions: in vivo, 504 h; outline: as §1
# [14] = Cytotoxicity against human KG1 cells assessed as growth inhibition after 48 hrs by MTT assay; format: functional, cell-based; conditions: KG-1, 48 h
# [15] = biological target: Histone deacetylase 2 (Homo sapiens) (UniProt Q92769); conditions: MV4-11, 12.5 to 200 nM
# Sequence of Histone deacetylase 2 (Homo sapiens) (Q92769 whole entry): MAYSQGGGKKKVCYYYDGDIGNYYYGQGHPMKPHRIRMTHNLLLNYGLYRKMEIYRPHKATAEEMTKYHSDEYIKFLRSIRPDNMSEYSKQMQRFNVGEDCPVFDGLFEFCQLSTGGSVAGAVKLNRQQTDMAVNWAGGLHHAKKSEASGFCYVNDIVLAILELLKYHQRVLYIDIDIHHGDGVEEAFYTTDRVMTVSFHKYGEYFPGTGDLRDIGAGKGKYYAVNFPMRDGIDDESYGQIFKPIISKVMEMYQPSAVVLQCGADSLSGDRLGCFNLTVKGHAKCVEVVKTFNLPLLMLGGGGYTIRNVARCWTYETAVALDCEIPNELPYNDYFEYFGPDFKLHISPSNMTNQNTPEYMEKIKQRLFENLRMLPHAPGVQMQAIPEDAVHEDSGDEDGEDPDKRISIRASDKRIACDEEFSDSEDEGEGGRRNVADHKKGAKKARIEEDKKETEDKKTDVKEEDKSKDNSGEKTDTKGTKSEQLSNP
# HEL [16] = assay: Cytotoxicity against hemoglobin treated human HEL cells assessed as growth inhibition at 2 uM treated for 24 hrs post hemoglobin challenge measured after 48 hrs by MTT assay; format: functional, cell-based
# Outline: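 HEL cells in RPMI 1640/10% FBS, 37 °C, 5% CO₂, plated ≥4 h before treatment; pretreated 1 h with hemoglobin (0, 2.5, 5, 10 or 20 µM), then 2 µM compound for 24 h, incubated a further 48 h. MTT 0.5%, 4 h, formazan dissolved in DMSO, absorbance 490 and 630 nm; percent growth inhibition versus control; three independent experiments, mean ± SD.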
# HEL [17] = assay: Antitumor activity against human HEL cells xenografted in BALB/c-nu mouse assessed as decrease in tumor volume at 120 mg/kg/day, po administered for 21 days measured every 3 days during compound dosing relative to control; format: functional
# Sequence of Histone deacetylase 1 (Homo sapiens) (Q13547 whole entry): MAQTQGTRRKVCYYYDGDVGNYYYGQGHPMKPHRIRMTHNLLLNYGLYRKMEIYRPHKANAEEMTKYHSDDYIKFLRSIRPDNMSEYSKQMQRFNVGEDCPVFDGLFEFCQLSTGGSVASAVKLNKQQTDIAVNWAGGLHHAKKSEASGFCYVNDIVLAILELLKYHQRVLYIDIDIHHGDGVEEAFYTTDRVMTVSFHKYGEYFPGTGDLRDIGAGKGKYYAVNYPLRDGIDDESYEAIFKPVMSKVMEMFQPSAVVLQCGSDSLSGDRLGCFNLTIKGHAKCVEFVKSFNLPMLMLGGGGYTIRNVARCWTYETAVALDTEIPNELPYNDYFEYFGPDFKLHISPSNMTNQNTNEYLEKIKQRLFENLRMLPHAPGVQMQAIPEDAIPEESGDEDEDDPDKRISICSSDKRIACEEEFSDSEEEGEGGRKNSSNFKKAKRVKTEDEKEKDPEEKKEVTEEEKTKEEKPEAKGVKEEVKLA
smiles,measurement,setting,value
O=C(CCCCCOc1no[n+]([O-])c1S(=O)(=O)c1ccccc1)NO,Activity,HEL [1],0.45%
same,inhibition,[2],Active
same,inhibition in vivo at 120 mg/kg/day,HEL [3],48%
same,IC50,[4],1390 nM
same,IC50,HeLa,1550 nM
same,T/C,HEL [5],56%
same,Activity,Mus musculus [6],Non-toxic
same,inhibition,[7],Active
same,IC50,[8],5840 nM
same,IC50,[9],3100 nM
same,IC50,HUVEC,27100 nM
same,IC50,[10],2250 nM
same,Activity,HEL [11],9.31%
same,Activity,HEL [12],Dose-dependent effect
same,Activity,Mus musculus [13],Non-toxic
same,IC50,[14],1750 nM
same,inhibition,[15],Active
same,growth inhibition (GI),HEL [16],inactive
same,T/C,HEL [17],39%
